Test results from PMC12254776 (Acta Pharmaceutica Sinica. B, 2025).

Key:
RM-1 cells [1] = experiment: MTT cytotoxicity assay against RM-1 cells; format: cell-based, mouse; settings: for effect of GSP on the sensitivity of cells to the drug: GSP at an ineffective concentration of 0.5 μmol/L
Summary of the method: (§1)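 Cells were seeded at 2 × 10³ per well and grown for 12 h at 37 ℃, 5% CO₂. RM-1, 4T1 and L02 were kept in RPMI 1640 with 10% FBS; 3T3 in DMEM/F-12 with 10% FBS. […] MTT (5 mg/mL stock) was added for 4 h, formazan was dissolved in DMSO, and absorbance was read at 492 nm.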

3T3 cells = experiment: MTT cytotoxicity assay against 3T3 cells; format: cell-based, mouse
Summary of the method: as §1

L02 cells = experiment: MTT cytotoxicity assay against L02 cells; format: cell-based, human
Summary of the method: as §1

RM-1 cells [2] = experiment: Live/dead cell co-staining; format: cell-based, mouse; settings: 100 nmol/L CTX equivalent and/or 300 nmol/L GSP equivalent, 24 h
Summary of the method: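 RM-1 cells were seeded on coverslips at 5 × 10⁴ cells/well and grown for 12 h. […] Cells were stained with Calcein-AM (live) and PI (dead) for 30 min and imaged by confocal microscopy. Untreated cells were the control.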

RM-1 cells [3] = experiment: Mitochondrial membrane potential assay; format: cell-based, mouse; settings: green = low potential
Summary of the method: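 Cells were stained with JC-1 working solution at 37 ℃ for 20 min, washed twice in cold JC-1 buffer and imaged by confocal microscopy (red aggregates, green monomers). Depolarization was quantified in ImageJ. For flow cytometry, cells seeded at 5 × 10⁴/well were trypsinised before staining. Untreated cells were the control.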

RM-1 prostate tumor [4] = experiment: In vivo antitumor efficacy, RM-1 prostate tumor-bearing C57BL/6 mice; design: species or system mouse; settings: 4 mg/kg CTX equivalent and/or 7.5 mg/kg GSP equivalent, i.v., every three days, three injections
testosterone = experiment: Serum testosterone; format: in vivo, mouse; settings: 4 mg/kg CTX equivalent and/or 7.5 mg/kg GSP equivalent, three injections
RM-1 prostate tumor [5] = experiment: GSP-rendered ultra-low-dose chemotherapeutic window in vivo; design: species or system mouse; settings: five injections
Summary of the method: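 Male C57BL/6 mice were given 5 × 10⁶ RM-1 cells in 100 μL PBS subcutaneously in the right rear flank. […] Dosing was i.v. every other day, five injections. Tumor volume and body weight were recorded daily. Blood was taken one day after the last dose; organs were taken for H&E.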

4T1 cells = experiment: MTT cytotoxicity assay against 4T1 cells; format: cell-based, mouse; settings: 48 h
Summary of the method: as §1

Bcl-2 = experiment: Western blotting of Bcl-2 in RM-1 cells; format: cell-based, mouse; settings: 10 nmol/L CTX equivalent and/or 30 nmol/L GSP equivalent, 40 h
[6] = 14.9 mg/kg GSP equivalent, i.v.

**Q.** What does the source list for `CO[C@H]1C(=O)[C@]2(C)[C@@H](OC)C[C@H]3OC[C@@]3(OC(C)=O)[C@H]2[C@H](OC(=O)c2ccccc2)[C@]2(O)C[C@H](OC(=O)[C@H](O)[C@@H](NC(=O)OC(C)(C)C)c3ccccc3)C(C)=C1C2(C)C` [CTX, Cabazitaxel]?
**A.** reduction in IC50 values in the presence of GSP (RM-1 cells [1]; 0.5 μmol/L GSP): ≥ 100 fold; effect of GSP on the sensitivity of cells to the drug (RM-1 cells [1]): dramatically augmented; effect of GSP on the cytotoxicity of the drug (3T3 cells; 500 nmol/L GSP): little effect; effect of GSP on the cytotoxicity of the drug (L02 cells; 500 nmol/L GSP): little effect; cell death in live/dead staining (RM-1 cells [2]): only a small portion of cells; mitochondrial membrane potential change (JC-1 fluorescence, in words) (RM-1 cells [3]): green fluorescence signals were significantly enhanced; antitumor activity (tumor growth) (RM-1 prostate tumor [4]): moderate antitumor activity; serum testosterone (testosterone): no change in serum testosterone; body weight (RM-1 prostate tumor [5]; CTX dose gradient 1–8 mg/kg): dramatic weight loss; hepatorenal function indicators and whole blood indexes (RM-1 prostate tumor [5]; CTX dose gradient 1–8 mg/kg): abnormalities in hepatorenal function indicators and pancytopenia; toxicity (weight loss, death) (RM-1 prostate tumor [5]; high doses 4, 6 and 8 mg/kg CTX equivalent, i.v.): serious toxic side effects; anti-tumor effects (RM-1 prostate tumor [5]; low doses 1 and 2 mg/kg CTX equivalent, i.v.): negligible anti-tumor effects

**Q.** With `N.N.[Cl][Pt][Cl]` [DDP, cisplatin] as the molecule, how does the “effect of GSP on the sensitivity of cells to the drug” value (“effect of GSP … to the drug” below) (RM-1 cells [1]) read?
**A.** dramatically augmented

**Q.** With `COc1cccc2c1C(=O)c1c(O)c3c(c(O)c1C2=O)C[C@@](O)(C(=O)CO)C[C@@H]3O[C@H]1C[C@H](N)[C@H](O)[C@H](C)O1` [DOX, doxorubicin] as the molecule, how does the “effect of GSP … to the drug” value (RM-1 cells [1]) read?
**A.** dramatically augmented

**Q.** How did the “effect of GSP … to the drug” value (RM-1 cells [1]) turn out when `CC(=O)O[C@@]12CO[C@@H]1C[C@H](O)[C@@]1(C)C(=O)[C@H](O)C3=C(C)[C@@H](OC(=O)[C@H](O)[C@@H](NC(=O)OC(C)(C)C)c4ccccc4)C[C@@](O)([C@@H](OC(=O)c4ccccc4)[C@H]21)C3(C)C` [DTX, docetaxel] was run?
**A.** dramatically augmented

**Q.** How did the “effect of GSP … to the drug” value (RM-1 cells [1]) turn out when `Nc1ccn([C@@H]2O[C@H](CO)[C@@H](O)C2(F)F)c(=O)n1` [GEM, gemcitabine] was run?
**A.** dramatically augmented

**Q.** Which “cytotoxicity (in words)” value (RM-1 cells [1]; MTT, 48 h) does the source give for `Cc1cc2c(C(C)C)c(O)c(O)c(C=O)c2c(O)c1-c1c(C)cc2c(C(C)C)c(O)c(O)c(C=O)c2c1O` [GSP, Gossypol] here?
**A.** almost no cytotoxicity

**Q.** What about the “cytotoxicity (in words)” value (4T1 cells) of the same molecule?
**A.** almost no cytotoxicity

**Q.** And the “cytotoxicity (in words)” value (3T3 cells; MTT, 48 h)?
**A.** almost no cytotoxicity

**Q.** And the “cytotoxicity (in words)” value (L02 cells; MTT, 48 h)?
**A.** almost no cytotoxicity

**Q.** And the “cell death in live/dead staining” value (RM-1 cells [2])?
**A.** only a small portion of cells

**Q.** What about the “expression of Bcl-2 protein” value (Bcl-2) of the same molecule?
**A.** significantly down-regulated the expression of Bcl-2

**Q.** And the “mitochondrial membrane potential change (JC-1 fluorescence, in words)” value (RM-1 cells [3])?
**A.** negligible impact

**Q.** And the “antitumor activity (tumor growth)” value (RM-1 prostate tumor [4])?
**A.** moderate antitumor activity

**Q.** What about the antitumor effects (RM-1 prostate tumor [5]; [6]) of the same molecule?
**A.** moderate antitumor effects

**Q.** What about the “body weight of tumor-bearing mice” value (RM-1 prostate tumor [5]; [6]) of the same molecule?
**A.** decreased significantly

**Q.** What about the “liver tissue sections (H&E)” value (RM-1 prostate tumor [5]; [6]) of the same molecule?
**A.** some degree of liver injury

**Q.** Which “effect of GSP … to the drug” value (RM-1 cells [1]) does the source give for `O=C1[O][Pt]2([NH][C@@H]3CCCC[C@H]3[NH]2)[O]C1=O` [OXP, oxaliplatin] here?
**A.** dramatically augmented
